Here are results for six compounds from article PMC9720839 (Cell reports, 2022).

In one series the test system is WWE domain of RNF-146. Nature of the series: Fluorescence polarization. The following applies: direct FP binding, probe 5 nM.
Series [1] deals with hP13 ZnF5-WWE1-WWE2 R577A mutant (Homo sapiens, UniProt Q7Z2W4, R577A). Nature of the series: Fluorescence polarization. Format: binding. To be noted: R577A versus wild-type hP13 ZnF5-WWE1-WWE2. A digest of the protocol: (§1)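 QuickChange point mutants of human fragment (residues 507–699), His-GB1 fusion, expressed in Rosetta2 (0.2 mM IPTG, 16°C, 18 h), TEV-cleaved, purified by Ni2+, gel filtration, Q flow-through. Quadratic 1:1 KD fit; ≥3 experiments, mean ± SD.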
Chain of hP13 ZnF5-WWE1-WWE2 R577A mutant (Q7Z2W4 507-699 R577A): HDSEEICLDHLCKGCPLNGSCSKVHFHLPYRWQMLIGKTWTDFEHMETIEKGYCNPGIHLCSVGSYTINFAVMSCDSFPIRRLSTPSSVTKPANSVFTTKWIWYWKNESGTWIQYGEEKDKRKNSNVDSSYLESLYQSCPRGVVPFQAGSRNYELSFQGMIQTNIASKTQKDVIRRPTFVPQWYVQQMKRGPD

For series [2], the target named is T1, hP13 ZnF5-WWE1-WWE2 W611A mutant (Homo sapiens, UniProt Q7Z2W4, W611A). Nature of the series: Fluorescence polarization. To be noted: direct FP binding, probe 5 nM. The gist of the method:
as §1

Series [3] addresses hP13 ZnF5-WWE1-WWE2 R682A mutant (Homo sapiens, UniProt Q7Z2W4, R682A). The series is described as follows: Fluorescence polarization. Format: binding. To be noted: R682A versus wild-type hP13 ZnF5-WWE1-WWE2. A digest of the protocol: as §1
Series [4] concerns the target hP13 ZnF5-WWE1-WWE2 (wild type) (Homo sapiens, UniProt Q7Z2W4). The series is described as follows: Differential scanning fluorimetry. It counts as binding. The following applies: protein 8 μM, DSF. A digest of the protocol: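 His-GB1-tagged human fragment (residues 507–699) expressed in E. coli Rosetta2, TEV-cleaved, purified by Ni2+, gel filtration and Q flow-through. TM from Boltzmann fit; ΔTM = TM with ligand minus without; two repeats.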

The test system of another series is WWE domain from RNF-146. To be noted: ref Wang et al., 2012; cited from earlier work.
For series [5], the target named is T1, hP13 ZnF5-WWE1-WWE2 W611A mutant. Nature of the series: Differential scanning fluorimetry. Format: binding. The following applies: protein 8 μM, DSF.
The target in another series is hP13 ZnF5-WWE1-WWE2 (Homo sapiens, UniProt Q7Z2W4). Nature of the series: FP RNA binding assay. To be noted: FAM-labeled RNA 5 nM, 300 mM KCl.
Chain of hP13 ZnF5-WWE1-WWE2 (Q7Z2W4 507-699): as the sequence (Q7Z2W4 507-699 R577A) above, with A71R counted along it
In series [6] the target is mouse PARP13 (mP13) ZnF5-WWE1-WWE2 (residues 476-673) (mouse) (UniProt Q3UPF5). Nature of the series: SEC-MALS.

“Also recorded” adds a separate entry of the source. {56-FAM} = 6-carboxyfluorescein label (IDT code)

Chain of hP13 ZnF5-WWE1-WWE2 (wild type) (Q7Z2W4 507-699): as the sequence (Q7Z2W4 507-699 R577A) above, with A71R counted along it
T1 sequence (Q7Z2W4 507-699 W611A): as the sequence (Q7Z2W4 507-699 R577A) above, with A71R, W105A counted along it
Chain of hP13 ZnF5-WWE1-WWE2 R682A mutant (Q7Z2W4 507-699 R682A): as the sequence (Q7Z2W4 507-699 R577A) above, with A71R, R176A counted along it

Consider γ-(6-Aminohexyl)-ATP-6-FAM [ATP-FAM], for which the “binding to probe (in words)” value (in the series on WWE domain of RNF-146; in series [2]) was “no evidence of binding; also recorded: no indication of binding” throughout. In addition, the “binding affinity, fold weaker than wild type” value in series [1] is given as 1.1 fold; in series [3], 1.2 fold.
Regarding `Nc1ncnc2c1ncn2[C@@H]1O[C@H](COP(=O)(O)O)[C@@H](O)[C@H]1O[C@@H]1O[C@H](COP(=O)(O)O)[C@@H](O)[C@H]1O` [iso-ADPr], the “change in thermal stability in presence of ligand (in words)” value (shortened to “change in thermal stability in presence”) in series [4] is “increase in thermal stability in the presence of iso-ADPr, but to a lesser extent than seen with ADPr”. The “binding (in words)” value in the series on WWE domain from RNF-146 is on record as “capable of binding”.
`Nc1ncnc2c1ncn2[C@@H]1O[C@H](COP(=O)(O)OP(=O)(O)OP(=O)(O)O)[C@@H](O)[C@H]1O` [ATP]: the “change in thermal stability in presence” value in [4] is recorded as “increase in the thermal stability”; in series [5], “did not show an increase in thermal stability”.
As to `Nc1ncnc2c1ncn2[C@@H]1O[C@H](COP(=O)(O)OP(=O)(O)OC[C@H]2OC(O)[C@H](O)[C@@H]2O)[C@@H](O)[C@H]1O` (some centres unmarked) [ADPr, ADP-ribose], the “change in thermal stability in presence” value in series [4] is listed as “increase in the thermal stability; also recorded: increased hP13 ZnF5-WWE1-WWE2 thermal stability”; in series [5], “did not show an increase in thermal stability”. Besides, the “binding (in words)” value in the series with WWE domain from RNF-146 is listed as “do not bind”.
In the case of “/56-FAM/rArArArCrArArArArArArArGrArCrGrArArArArA (AAACAAAAAAAGACGAAAAA; RNA, 5' {56-FAM}, backbone not given here) [RNA-FAM]”, in the series with hP13 ZnF5-WWE1-WWE2, the “RNA binding (in words)” value is listed as “unable to bind”.
In series [6], “mouse PARP13 (mP13) ZnF5-WWE1-WWE2 (residues 476-673) (from UniProt Q3UPF5 476-673) (domain or fragment)” had a percent of the scattering mass in the dimer peak of 4% and a stoichiometry N of 2.
